We go through 33 compounds from ChEMBL document CHEMBL1157459 (J Med Chem, 2008).

Experiment [1] has as its target T1, Gamma-aminobutyric acid receptor subunit rho-1 (Homo sapiens, UniProt P24046). The experiment is described as follows: Antagonist activity at human GABAc Rho1 receptor expressed in Xenopus oocytes assessed as whole cell current production by two electrode voltage clamp method. The experiment is classed as functional, cell-based. Particulars: for Kb: Oocyte.
The target of experiment [2] is T2, Gamma-aminobutyric acid type B receptor subunit 1 (Homo sapiens, UniProt Q9UBS5). The experiment is described as follows: Intrinsic activity at human GABAb 1A/2 receptor expressed in Xenopus oocytes assessed as maximum whole cell current production by two electrode voltage clamp method relative to GABA. In kind it is cell-based. Particulars: Oocyte. Summed up: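 Human GABA-B(1A/2) receptors expressed from cRNA (50 ng/50 nL) in Xenopus oocytes held 1-5 days at 18 °C. Voltage clamp at -60 mV in high-K+ buffer (45 mM KCl, 45 mM NaCl, 1 mM MgCl2, 1.8 mM CaCl2, 5 mM HEPES). Responses normalised to the maximal response to 600 µM GABA. Imax and EC50 taken from concentration-response fits. Mean ± SEM, n = 3-5 oocytes.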

Experiment [3] addresses T3, GABA-A receptor; agonist GABA site (Homo sapiens) (UniProt P14867+P47870+P28472+P48169+P34903+P18505+P47869+P31644+Q16445). The experiment is described as follows: Activity at human alpha-1-beta-2-gamma-2L GABAA receptor expressed in Xenopus oocytes assessed as inhibition of current production at 600 uM by two electrode voltage clamp method relative to GABA. The experiment is classed as cell-based. Particulars: Oocyte.

For experiment [4], the target named is T2, Gamma-aminobutyric acid type B receptor subunit 1. The experiment is described as follows: Agonist activity at human GABAb 1A/2 receptor expressed in Xenopus oocytes assessed as whole cell current production by two electrode voltage clamp method. In kind it is functional, cell-based, Oocyte.
The target is the same in experiment [5]. The experiment is described as follows: Activity at human GABAb 1A/2 receptor expressed in Xenopus oocytes assessed as whole cell current production at 600 uM by two electrode voltage clamp method. In kind it is cell-based. The conditions noted are these: Oocyte.
Experiment [6] deals with T1, Gamma-aminobutyric acid receptor subunit rho-1. The experiment is described as follows: Agonist activity at human GABAc Rho1 receptor expressed in Xenopus oocytes assessed as whole cell current production by two electrode voltage clamp method. The experiment is classed as functional, cell-based, Oocyte.
Experiment [7] deals with T3, GABA-A receptor; agonist GABA site (Homo sapiens). The experiment is described as follows: Agonist activity at human alpha-1-beta-2-gamma-2L GABAA receptor expressed in Xenopus oocytes assessed as inhibition of current production by two electrode voltage clamp method. In kind it is functional, cell-based. Particulars: Oocyte.
Experiment [8] concerns the target T1, Gamma-aminobutyric acid receptor subunit rho-1. The experiment is described as follows: Antagonist activity at human GABAc Rho1 receptor expressed in Xenopus oocytes assessed as whole cell current production at 600 uM by two electrode voltage clamp method. The experiment is classed as functional, cell-based. Particulars: Oocyte.

Each structure is given as a SMILES string. Active and inactive are the calls of the source. The rule behind the calls is not given here.

T1 sequence (P24046 whole entry): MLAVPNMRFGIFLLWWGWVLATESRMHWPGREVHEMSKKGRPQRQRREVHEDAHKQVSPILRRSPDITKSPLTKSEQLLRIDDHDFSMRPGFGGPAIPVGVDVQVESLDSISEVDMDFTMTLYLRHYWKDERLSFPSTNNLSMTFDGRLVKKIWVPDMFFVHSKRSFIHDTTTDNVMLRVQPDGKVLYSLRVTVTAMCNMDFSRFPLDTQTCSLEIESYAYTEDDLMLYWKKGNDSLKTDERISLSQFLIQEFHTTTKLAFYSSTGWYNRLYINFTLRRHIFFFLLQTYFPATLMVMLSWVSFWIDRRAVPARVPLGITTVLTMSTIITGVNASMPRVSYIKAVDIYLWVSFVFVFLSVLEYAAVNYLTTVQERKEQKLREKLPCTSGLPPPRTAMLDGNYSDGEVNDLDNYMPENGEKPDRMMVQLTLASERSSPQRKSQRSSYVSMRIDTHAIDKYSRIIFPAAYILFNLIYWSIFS
T2 sequence (Q9UBS5 whole entry): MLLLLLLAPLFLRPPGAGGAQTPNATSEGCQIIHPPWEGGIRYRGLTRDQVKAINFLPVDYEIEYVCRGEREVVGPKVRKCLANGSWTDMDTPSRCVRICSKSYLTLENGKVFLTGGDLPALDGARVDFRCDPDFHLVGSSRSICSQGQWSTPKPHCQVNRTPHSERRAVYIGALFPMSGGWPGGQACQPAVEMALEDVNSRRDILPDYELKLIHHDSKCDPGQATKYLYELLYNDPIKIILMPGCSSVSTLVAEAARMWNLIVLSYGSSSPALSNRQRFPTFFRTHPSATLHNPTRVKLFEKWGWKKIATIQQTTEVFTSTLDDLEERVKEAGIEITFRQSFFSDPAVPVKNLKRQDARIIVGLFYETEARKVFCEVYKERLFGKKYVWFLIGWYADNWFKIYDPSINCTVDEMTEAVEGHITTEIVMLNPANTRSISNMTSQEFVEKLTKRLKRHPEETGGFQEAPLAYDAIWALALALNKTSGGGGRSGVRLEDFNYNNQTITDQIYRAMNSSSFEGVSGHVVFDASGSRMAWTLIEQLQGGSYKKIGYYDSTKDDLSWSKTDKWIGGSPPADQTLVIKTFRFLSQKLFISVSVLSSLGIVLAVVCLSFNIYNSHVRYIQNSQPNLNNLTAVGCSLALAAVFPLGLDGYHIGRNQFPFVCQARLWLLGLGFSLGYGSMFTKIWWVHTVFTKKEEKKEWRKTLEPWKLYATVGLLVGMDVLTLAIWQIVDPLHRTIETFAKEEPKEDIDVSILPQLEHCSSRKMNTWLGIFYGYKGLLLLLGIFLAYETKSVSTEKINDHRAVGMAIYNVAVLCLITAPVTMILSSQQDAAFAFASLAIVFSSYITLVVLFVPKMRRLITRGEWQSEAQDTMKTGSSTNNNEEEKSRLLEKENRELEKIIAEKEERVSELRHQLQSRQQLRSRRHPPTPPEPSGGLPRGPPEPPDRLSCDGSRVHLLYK

As for `CP(=O)(O)C1CCNCC1`, the antagonist equilibrium constant (Kb) in experiment [1] came out at 6 µM.

With `CP(=O)(O)C1=CC[C@H](N)C1`, in experiment [1], the Kb came to 0.78 µM. The Imax in experiment [2] is 75.9%. For the same compound, the inhibition in experiment [3] stood at 4.1%. Further, the EC50 in experiment [4] stood at 52.2 µM.

With `CP(=O)(O)[C@H]1C[C@H](N)C1`, the IC50 in experiment [1] is greater than 100 µM. Moreover, the result in experiment [5] was inactive.

For the compound `N[C@H]1CC=C(C(=O)O)C1` (stereo in doubt; (S-6)), the Kb in experiment [1] is 6.1 µM.

Regarding `CP(=O)(O)[C@@H]1CC[C@@H](N)C1`, the Kb in experiment [1] was determined as 6.6 µM.

With `NC[C@H]1C[C@@H]1C(=O)O`, the EC50 in experiment [6] turned out to be 59 µM.

Consider `N[C@H]1CC=C(C(=O)O)C1` (stereo in doubt; 6), for which, in experiment [1], the Kb was found to be 6 µM. Also, the ED50 in experiment [7] came to 1.1 µM.

`CCCCP(=O)(O)C1=CC[C@@H](N)C1`: the Kb in experiment [1] was found to be 59.3 µM. Further, in experiment [3], the result was inactive.

Regarding `CCP(=O)(O)C1=CCC(N)C1` (racemic), the Kb in experiment [1] worked out at 3.53 µM. For the same compound, the inhibition in experiment [3] came to 5.2%.

Consider `CP(=O)(O)[C@H]1C[C@@H](N)C1`, for which the IC50 in experiment [1] is greater than 100 µM. Further, in experiment [5], the result was inactive.

In the case of `CP(=O)(O)[C@]1(O)C[C@H](N)C1`, the result in experiment [5] and in experiment [8] was inactive.

Turning to `NC1CC=C(P(=O)(O)Cc2ccccc2)C1` (racemic), the Kb in experiment [1] was 48.6 µM. In addition, the inhibition in experiment [3] turned out to be 64.1%.

On to `CCCCP(=O)(O)C1=CC[C@H](N)C1`, for which the Kb in experiment [1] turned out to be 4.97 µM. Moreover, in experiment [3], the inhibition is 24.2%.

On to `NC[C@@H]1C[C@@H]1C(=O)O`, for which the IC50 in experiment [1] was greater than 800 µM.

Turning to `CP(=O)(O)C1=CCC(N)C1` (racemic), the Kb in experiment [1] stood at 1.84 µM. Besides, the Imax in experiment [2] was 56.4%. Also, the inhibition in experiment [3] came to 6.2%. For the same compound, the EC50 in experiment [4] was found to be 51 µM.

Consider `CP(=O)(O)[C@H]1CC[C@H](N)C1`, for which the Kb in experiment [1] was 6.6 µM.

For `Oc1noc2c1CCNC2`, the Kb in experiment [1] stood at 32 µM.

Regarding `NCCCCC(=O)O`, the antagonist dissociation constant (Kb) in experiment [1] came to 20 µM.

Turning to `CP(=O)(O)[C@]1(O)C[C@@H](N)C1`, the outcome in experiment [5] and in experiment [8] was inactive.

With `CP(=O)(O)[C@H]1CC[C@@H](N)C1`, the Kb in experiment [1] is 1.1 µM.

For `CP(=O)(O)C1=CC[C@@H](N)C1`, in experiment [1], the Kb was determined as 18.9 µM. The Imax in experiment [2] stood at 52.3%. Also, the outcome in experiment [3] was inactive. In experiment [4], the EC50 worked out at 71.9 µM.

In the case of `NCc1cc(=O)[nH]o1` [MUSCIMOL], the EC50 in experiment [6] came out at 1.4 µM.

Turning to `NC[C@@H]1C[C@H]1C(=O)O`, in experiment [6], the EC50 came to 9 µM.

On to `O=C(O)Cc1c[nH]cn1`, for which, in experiment [1], the Kb worked out at 1.7 µM.

For `O=[Se](O)C1CCNCC1`, the antagonist equilibrium constant (Kb) in experiment [1] is 0.95 µM.

Regarding `CP(=O)(O)/C=C\CN`, the Kb in experiment [1] worked out at 38.9 µM.

On to `NC[C@H]1C[C@H]1C(=O)O`, for which, in experiment [6], the EC50 is 40 µM.

For `CP(=O)(O)C1=CCNCC1`, in experiment [1], the Kb was determined as 2.1 µM. In experiment [4], the EC50 came out at 500 µM.

Take `CC(C)P(=O)(O)C1=CCC(N)C1` (racemic): the Kb in experiment [1] was determined as 13.1 µM. Further, the inhibition in experiment [3] stood at 8.8%.

Turning to `CP(=O)(O)[C@@H]1CC[C@H](N)C1`, the Kb in experiment [1] stood at 1.1 µM.

As for `NC/C=C/C(=O)O` [t-4-AMINOCROTONIC ACID (TACA)], the EC50 in experiment [6] stood at 0.4 µM.

`CCCCP(=O)(O)C1=CCC(N)C1` (racemic): the Kb in experiment [1] is 7.24 µM. For the same compound, in experiment [3], the inhibition was 23.2%.

With `NCC(=O)CCC(=O)O` [AMINOLEVULINIC ACID], the IC50 in experiment [1] was found to be 12.9 µM.
